According to paper PMC6904838 (International Journal for Parasitology: Drugs and Drug …, 2019):

Experiments:
[1] = tested on: L. infantum promastigotes; test: In vitro assay on iRFP-L. infantum promastigotes; assay type: cell-based, Leishmania infantum
In short: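 iRFP-expressing L. infantum BCN150 promastigotes at 1 × 10^6 cells/mL in supplemented M199 (25 mM HEPES pH 6.9, 10% FBS). DMSO stocks were diluted in M199 to 0.01–200 μM final, with 72 h exposure at 26 °C. Viability was read as 713 nm infrared fluorescence, in triplicate. EC50 came from nonlinear fits. SIp = HepG2 72 h Alamar Blue CC50 / promastigote EC50.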

L. infantum amastigotes = assay type: cell-based, Leishmania infantum
In short: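 Female BALB/c mice were infected intraperitoneally with 10^8 iRFP-expressing metacyclic promastigotes. After five weeks, spleen cells were collagenase-dispersed into RPMI with 10% FBS and exposed to test compound (0.01–200 μM) at 37 °C, 5% CO2. After 72 h, amastigote viability was read by infrared fluorescence at 713 nm, and EC50 came from a nonlinear fit. HepG2 CC50 (Alamar Blue, 72 h, 0.01–200 μM) was divided by this EC50.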

HepG2 cytotoxicity = assay type: cell-based; conditions: human, HepG2 cells (ATCC HB-8065)
In short: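 HepG2 human hepatocarcinoma cells in Glutamax DMEM with 10% FBS and penicillin/streptomycin, seeded and held at 37 °C under 5% CO2. Serial dilutions of test compound (0.01–200 μM) added, viability read after 72 h by Alamar Blue per manufacturer's protocol. CC50 derived by non-linear fitting of viability versus concentration.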

## CCCCCCCCCCCCCCCCOP(=O)([O-])OCC[N+](C)(C)C [MTF, Miltefosine]
[1]
  SIp: Selectivity Index for promastigotes (CC50 HepG2/EC50 promastigotes): 8.5
L. infantum amastigotes
  SIa: Selectivity Index for amastigotes (CC50 HepG2/EC50 amastigotes): 21
HepG2 cytotoxicity
  CC50 at 72 h: 50.4 ± 4.3 µM
